ChEMBL document CHEMBL1141140, “Antifungal agents. 11. N-substituted derivatives of 1-[(aryl)(4-aryl-1H-pyrrol-3-yl)methyl]-1H-imidazole: synthesis, anti-Candida activity, and QSAR studies” (2005)
≈ marks a conversion by molar mass, not a printed value.

What was measured:
Assay type in all cases: functional
Candida albicans [1] = experiment: In vitro minimal inhibitory concentration against Candida albicans with percentage of resistant strains %R = 50 (MIC > 64 ug/mL) at a range of 2-4 ug/mL
Candida albicans [2] = experiment: In vitro concentration causing 90% inhibition of Candida albicans with percentage of resistant strains %R = 50 (MIC > 64 ug/mL) at a range of 2-4 ug/mL
Candida albicans [3] = experiment: Ratio of the in vitro minimal inhibitory to that of bifonazole against Candida albicans (MIC(compound)/MIC(bifonazole))
How it was run: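 Broth microdilution per NCCLS M27-A2 against 12 Candida albicans strains (AIDS oropharyngeal, HIV vulvovaginitis isolates, ATCC 24433 and 20891, lab strains 3153 and CA2). Inoculum ~10^4 cells/mL in RPMI 1640, pH 7.0; DMSO stocks 6.4 mg/mL, twofold dilutions 0.016–64 μg/mL; read at 24 h, 28 °C, no visible growth. Mean MIC over strains converted to μmol/mL, divided by bifonazole MIC.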

Candida albicans [4] = experiment: In vitro concentration causing 50% inhibition of Candida albicans with percentage of resistant strains %R = 50 (MIC > 64 ug/mL) at a range of 2-4 ug/mL
Candida albicans [5] = experiment: In vitro concentration causing 50% inhibition of Candida albicans with percentage of resistant strains %R = 41.66 (MIC > 64 ug/mL) at a range of 0.5-2 ug/mL
Candida albicans [6] = experiment: In vitro minimal inhibitory concentration against Candida albicans with percentage of resistant strains %R = 41.66 (MIC > 64 ug/mL) at a range of 0.5-2 ug/mL
Candida albicans [7] = experiment: In vitro concentration causing 90% inhibition of Candida albicans with percentage of resistant strains %R = 41.66 (MIC > 64 ug/mL) at a range of 0.5-2 ug/mL
Candida albicans [8] = experiment: In vitro minimal inhibitory concentration against Candida albicans with percentage of resistant strains %R = 100 (MIC > 64 ug/mL) at a range > 64
Candida albicans [9] = experiment: In vitro concentration causing 50% inhibition of Candida albicans with percentage of resistant strains %R = 100 (MIC > 64 ug/mL) at a range > 64
Candida albicans [10] = experiment: In vitro concentration causing 90% inhibition of Candida albicans with percentage of resistant strains %R = 100 (MIC > 64 ug/mL) at a range > 64
Candida albicans [11] = experiment: In vitro minimal inhibitory concentration against Candida albicans with percentage of resistant strains %R = 33.33 (MIC > 64 ug/mL) at a range of 0.25-2 ug/mL
Candida albicans [12] = experiment: In vitro concentration causing 50% inhibition of Candida albicans with percentage of resistant strains %R = 33.33 (MIC > 64 ug/mL) at a range of 0.25-2 ug/mL
Candida albicans [13] = experiment: In vitro concentration causing 90% inhibition of Candida albicans with percentage of resistant strains %R = 33.33 (MIC > 64 ug/mL) at a range of 0.25-2 ug/mL
Candida albicans [14] = experiment: In vitro concentration causing 90% inhibition of Candida albicans with percentage of resistant strains %R = 50 (MIC > 64 ug/mL) at a range of 0.5-16 ug/mL
Candida albicans [15] = experiment: In vitro minimal inhibitory concentration against Candida albicans with percentage of resistant strains %R = 50 (MIC > 64 ug/mL) at a range of 0.5-16 ug/mL
Candida albicans [16] = experiment: In vitro concentration causing 50% inhibition of Candida albicans with percentage of resistant strains %R = 50 (MIC > 64 ug/mL) at a range of 0.5-16 ug/mL
Candida albicans [17] = experiment: In vitro concentration causing 90% inhibition of Candida albicans with percentage of resistant strains %R = 66 (MIC > 64 ug/mL) at a range of 2-8 ug/mL
Candida albicans [18] = experiment: In vitro minimal inhibitory concentration against Candida albicans with percentage of resistant strains %R = 66 (MIC > 64 ug/mL) at a range of 2-8 ug/mL
Candida albicans [19] = experiment: In vitro concentration causing 50% inhibition of Candida albicans with percentage of resistant strains %R = 66 (MIC > 64 ug/mL) at a range of 2-8 ug/mL
Candida albicans [20] = experiment: In vitro minimal inhibitory concentration against Candida albicans with percentage of resistant strains %R = 66 (MIC > 64 ug/mL) at a range of 0.25-2 ug/mL
Candida albicans [21] = experiment: In vitro concentration causing 50% inhibition of Candida albicans with percentage of resistant strains %R = 66 (MIC > 64 ug/mL) at a range of 0.25-2 ug/mL
Candida albicans [22] = experiment: In vitro concentration causing 90% inhibition of Candida albicans with percentage of resistant strains %R = 66 (MIC > 64 ug/mL) at a range of 0.25-2 ug/mL
Candida albicans [23] = experiment: In vitro concentration causing 50% inhibition of Candida albicans with percentage of resistant strains %R = 25 (MIC > 64 ug/mL) at a range of 0.5-2 ug/mL
Candida albicans [24] = experiment: In vitro minimal inhibitory concentration against Candida albicans with percentage of resistant strains %R = 25 (MIC > 64 ug/mL) at a range of 0.5-2 ug/mL
Candida albicans [25] = experiment: In vitro concentration causing 90% inhibition of Candida albicans with percentage of resistant strains %R = 25 (MIC > 64 ug/mL) at a range of 0.5-2 ug/mL
Candida albicans [26] = experiment: In vitro concentration causing 50% inhibition of Candida albicans with percentage of resistant strains %R = 50 (MIC > 64 ug/mL) at a range of 0.125-2 ug/mL
Candida albicans [27] = experiment: In vitro concentration causing 90% inhibition of Candida albicans with percentage of resistant strains %R = 50 (MIC > 64 ug/mL) at a range of 0.125-2 ug/mL
Candida albicans [28] = experiment: In vitro minimal inhibitory concentration against Candida albicans with percentage of resistant strains %R = 50 (MIC > 64 ug/mL) at a range of 0.125-2 ug/mL

For `COC(Cn1cc(-c2ccc(Cl)cc2)c(C(c2ccc(Cl)cc2Cl)n2ccnc2)c1)OC` (stereo not given), the MIC (Candida albicans [1]) was 2.66 µg/mL (≈ 5.42 µM), the MIC90 (Candida albicans [2]) was 4 µg/mL (≈ 8.15 µM) and the Ratio (Candida albicans [3]) was 0.48. It also gave an MIC50 (Candida albicans [4]) of 2 µg/mL (≈ 4.07 µM).

`CCn1cc(-c2ccc(Cl)cc2Cl)c(C(c2ccc(Cl)cc2Cl)n2ccnc2)c1` (stereo not given) was tested, and the MIC50 (Candida albicans [5]) was 1 µg/mL (≈ 2.15 µM), the MIC (Candida albicans [6]) was 1.21 µg/mL (≈ 2.6 µM) and the Ratio (Candida albicans [3]) was 0.23. It also gave an MIC90 (Candida albicans [7]) of 2 µg/mL (≈ 4.3 µM).

`CCCn1cc(-c2ccc(Cl)cc2Cl)c(C(c2ccc(Cl)cc2Cl)n2ccnc2)c1` (stereo not given) gave an MIC (Candida albicans [8]) of over 64 µg/mL, an MIC50 (Candida albicans [9]) of over 64 µg/mL and an MIC90 (Candida albicans [10]) of over 64 µg/mL.

`Cc1ccc(C(c2cn(C)cc2-c2ccc(Cl)c(Cl)c2)n2ccnc2)cc1` (stereo not given) was tested, and the MIC (Candida albicans [11]) was 0.87 µg/mL (≈ 2.2 µM), the Ratio (Candida albicans [3]) was 0.19 and the MIC50 (Candida albicans [12]) was 0.5 µg/mL (≈ 1.26 µM). It also gave an MIC90 (Candida albicans [13]) of 2 µg/mL (≈ 5.05 µM).

`Cn1cc(-c2cccc3ccccc23)c(C(c2ccc(Cl)cc2Cl)n2ccnc2)c1` (stereo not given) gave an MIC90 (Candida albicans [14]) of 16 µg/mL (≈ 37 µM), an MIC (Candida albicans [15]) of 4.58 µg/mL (≈ 10.6 µM) and an MIC50 (Candida albicans [16]) of 4 µg/mL (≈ 9.25 µM). It also gave a Ratio (Candida albicans [3]) of 0.94.

Compound `CCn1cc(-c2cccc3ccccc23)c(C(c2ccc(Cl)cc2Cl)n2ccnc2)c1` (stereo not given) has an MIC90 (Candida albicans [17]) of 8 µg/mL (≈ 17.9 µM), an MIC (Candida albicans [18]) of 5.5 µg/mL (≈ 12.3 µM) and a Ratio (Candida albicans [3]) of 1.1. It also gave an MIC50 (Candida albicans [19]) of 4 µg/mL (≈ 8.96 µM).

For `CCCn1cc(-c2ccc(Cl)cc2)c(C(c2ccc(Cl)cc2Cl)n2ccnc2)c1` (stereo not given), the MIC (Candida albicans [20]) was 8.56 µg/mL (≈ 19.2 µM), the MIC50 (Candida albicans [21]) was 1 µg/mL (≈ 2.25 µM) and the Ratio (Candida albicans [3]) was 1.7. It also gave an MIC90 (Candida albicans [22]) of 32 µg/mL (≈ 71.9 µM).

For `CCn1cc(-c2ccc(Cl)cc2)c(C(c2ccc(Cl)cc2Cl)n2ccnc2)c1` (stereo not given), the MIC50 (Candida albicans [23]) was 2 µg/mL (≈ 4.64 µM), the MIC (Candida albicans [24]) was 1.5 µg/mL (≈ 3.48 µM) and the Ratio (Candida albicans [3]) was 0.31. It also gave an MIC90 (Candida albicans [25]) of 2 µg/mL (≈ 4.64 µM).

Compound `Cn1cc(-c2ccc(Cl)cc2)c(C(c2ccc(Cl)cc2Cl)n2ccnc2)c1` (stereo not given) has an MIC50 (Candida albicans [26]) of 1 µg/mL (≈ 2.4 µM), an MIC90 (Candida albicans [27]) of 2 µg/mL (≈ 4.8 µM) and a Ratio (Candida albicans [3]) of 0.28. For the same compound, the MIC (Candida albicans [28]) was 1.31 µg/mL (≈ 3.14 µM).
